According to ChEMBL document CHEMBL4190234, “Design, synthesis and anticancer activity of new monastrol analogues bearing 1,3,4-oxadiazole moiety” (Eur J Med Chem, 2017):

Legend:
[1] = system: HL-60(TB); assay: Growth inhibition of human HL-60(TB) cells incubated for 24 hrs by MTT assay; type: functional, cell-based; conditions: HL-60, 24 h
How it was run: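 Cells at 1.2-1.8×10^4 cells/ml in DMEM with 10% FBS, 10 µg/ml insulin and 1% penicillin/streptomycin, plated overnight at 37°C. Serial 10-fold dilutions added to 0.01–100 µM final, medium as negative control, 24 h. MTT (5 mg/ml) added for 4 h, formazan dissolved in acid-isopropanol, A490 read. Eight separate experiments; percent viable cells used to derive IC50.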

[2] = system: MOLT-4; assay: Growth inhibition of human MOLT4 cells incubated for 24 hrs by MTT assay; type: functional, cell-based; conditions: MOLT-4, 24 h
[3] = system: HL-60(TB); assay: Induction of apoptosis in human HL-60(TB) cells assessed as late apoptotic cells at 0.294 uM after 24 hrs by Annexin V-FITC/propidium iodide staining based flow cytometry (reference value: 0.39%); type: functional
[4] = system: MOLT-4; assay: Cell cycle arrest in human MOLT4 cells assessed as accumulation at G0/G1 phase at 0.43 uM after 24 hrs by propidium iodide staining based flow cytometry (reference value: 74.22%); type: functional
How it was run: (§1)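 MOLT-4 cells (1×10^6) exposed 24 h to 0.160 or 0.430 μM test agent, DMSO (0.002%) control; trypsinized, washed in ice-cold PBS, fixed in ice-cold 70% ethanol ≥2 h at 4°C, washed, stained with propidium iodide DNA kit; cell cycle distribution (pre-G, G0/G1, S, G2/M) by flow cytometry.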

[5] = system: HL-60(TB); assay: Cell cycle arrest in human HL-60(TB) cells assessed as accumulation at G0/G1 phase at 0.294 uM after 24 hrs by propidium iodide staining based flow cytometry (reference value: 68.43%); type: functional
[6] = system: HL-60(TB); assay: Induction of apoptosis in human HL-60(TB) cells assessed as early apoptotic cells at 0.294 uM after 24 hrs by Annexin V-FITC/propidium iodide staining based flow cytometry (reference value: 0.84%); type: functional
[7] = system: MOLT-4; assay: Induction of apoptosis in human MOLT4 cells assessed as necrotic cells at 0.43 uM after 24 hrs by Annexin V-FITC/propidium iodide staining based flow cytometry (reference value: 0.11%); type: functional
[8] = system: HL-60(TB); assay: Cell cycle arrest in human HL-60(TB) cells assessed as accumulation of apoptotic cells in pre-G phase at 0.294 uM after 24 hrs by propidium iodide staining based flow cytometry (reference value: 1.44%); type: functional
[9] = system: MOLT-4; assay: Induction of apoptosis in human MOLT4 cells assessed as late apoptotic cells at 0.43 uM after 24 hrs by Annexin V-FITC/propidium iodide staining based flow cytometry (reference value: 0.24%); type: functional
[10] = system: MOLT-4; assay: Induction of apoptosis in human MOLT4 cells assessed as early apoptotic cells at 0.43 uM after 24 hrs by Annexin V-FITC/propidium iodide staining based flow cytometry (reference value: 0.53%); type: functional
[11] = system: MOLT-4; assay: Cell cycle arrest in human MOLT4 cells assessed as accumulation at S phase at 0.43 uM after 24 hrs by propidium iodide staining based flow cytometry (reference value: 20.55%); type: functional; how it was run: as §1
[12] = system: MOLT-4; assay: Induction of apoptosis in human MOLT4 cells assessed as increase in apoptotic cells at 0.43 uM after 24 hrs by Annexin V-FITC/propidium iodide staining based flow cytometry relative to control; type: functional
[13] = system: HL-60(TB); assay: Cell cycle arrest in human HL-60(TB) cells assessed as accumulation at G2/M phase at 0.294 uM after 24 hrs by propidium iodide staining based flow cytometry (reference value: 7.29%); type: functional
[14] = system: MOLT-4; assay: Cell cycle arrest in human MOLT4 cells assessed as accumulation of apoptotic cells in pre-G phase at 0.43 uM after 24 hrs by propidium iodide staining based flow cytometry (reference value: 0.88%); type: functional; how it was run: as §1
[15] = system: MOLT-4; assay: Induction of apoptosis in human MOLT4 cells assessed as live cells at 0.43 uM after 24 hrs by Annexin V-FITC/propidium iodide staining based flow cytometry (reference value: 99.12%); type: functional
[16] = system: HL-60(TB); assay: Induction of apoptosis in human HL-60(TB) cells assessed as necrotic cells at 0.294 uM after 24 hrs by Annexin V-FITC/propidium iodide staining based flow cytometry (reference value: 0.2%); type: functional
[17] = system: HL-60(TB); assay: Induction of apoptosis in human HL-60(TB) cells assessed as live cells at 0.294 uM after 24 hrs by Annexin V-FITC/propidium iodide staining based flow cytometry (reference value: 98.57%); type: functional
[18] = system: MOLT-4; assay: Cell cycle arrest in human MOLT4 cells assessed as accumulation at G2/M phase at 0.43 uM after 24 hrs by propidium iodide staining based flow cytometry (reference value: 4.35%); type: functional; how it was run: as §1
[19] = system: HL-60(TB); assay: Cell cycle arrest in human HL-60(TB) cells assessed as accumulation at S phase at 0.294 uM after 24 hrs by propidium iodide staining based flow cytometry (reference value: 22.84%); type: functional
[20] = system: HL-60(TB); assay: Induction of apoptosis in human HL-60(TB) cells assessed as increase in apoptotic cells at 0.294 uM after 24 hrs by Annexin V-FITC/propidium iodide staining based flow cytometry relative to control; type: functional

`CCOC(=O)C1=C(C)NC(SCc2nnc(-c3ccc(Cl)cc3)o2)=NC1c1ccccc1Cl` (stereo unspecified) was tested, and the IC50 [1] was 193 µM and the IC50 [2] was 255 µM.
Molecule `CCOC(=O)C1=C(C)NC(SCc2nnc(-c3ccc(C)cc3)o2)=NC1c1ccc(Cl)cc1` (stereo unspecified) has an IC50 [1] of 220 µM and an IC50 [2] of 538 µM.
`CCOC(=O)C1=C(C)NC(SCc2nnc(-c3ccccc3)o2)=NC1c1ccc(Cl)cc1` (stereo unspecified) gave an IC50 [1] of 74.4 µM and an IC50 [2] of 344 µM.
`CCOC(=O)C1=C(C)NC(=S)NC1c1cccc(O)c1` (stereo unspecified) [MONASTROL] showed an Activity [3] of 3.19%, an Activity [4] of 55.72% and an Activity [5] of 61.23%. The Activity [6] was 3.07%, the Activity [7] was 1.03% and the Activity [8] was 6.89%. For the same molecule, the Activity [9] was 4.21%, the IC50 [1] was 0.147 µM and the Activity [10] was 3.39%. For the same molecule, the Activity [11] was 21.73%, the “fold change (FC)” value [12] was 10 and the Activity [13] was 9.98%. The Activity [14] was 8.63%, the Activity [15] was 89.2% and the IC50 [2] was 0.215 µM. It also gave an Activity [16] of 0.63%, an Activity [17] of 90.89% and an Activity [18] of 13.92%. For the same molecule, the Activity [19] was 21.9% and the “fold change (FC)” value [20] was 5.1.
